In data set [1] the target is T1, Gonadotropin-releasing hormone receptor (Homo sapiens, UniProt P30968).
T1 sequence (P30968 whole entry): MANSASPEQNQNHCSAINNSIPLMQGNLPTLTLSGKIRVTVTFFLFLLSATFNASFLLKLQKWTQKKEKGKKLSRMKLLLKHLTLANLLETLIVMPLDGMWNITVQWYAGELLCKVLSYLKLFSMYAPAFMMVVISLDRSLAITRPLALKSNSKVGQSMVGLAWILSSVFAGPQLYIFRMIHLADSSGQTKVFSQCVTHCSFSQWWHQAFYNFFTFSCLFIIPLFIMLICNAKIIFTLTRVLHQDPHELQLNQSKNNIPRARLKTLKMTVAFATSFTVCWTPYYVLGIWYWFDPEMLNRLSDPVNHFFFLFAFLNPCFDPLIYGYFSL
The data set can be described thus: Antagonist concentration required to inhibit specific binding of [125I]leuprorelin to human luteinizing releasing hormone receptor in cloned chinese hamster ovary (CHO) cells. The class given is cell-based.

Data set [2] in a line: Tested for oral absorption in Cynomolgus Monkey at the dose of 10 mg/kg, activity expressed as Cmax. The class given is ADME, organism-based, Macaca fascicularis. Also on record: dose 10 mg/kg, route oral. The note with it: in vivo. The procedure, abridged:
(§1)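 Single oral dose of 10 mg/kg as suspension in 0.5% methylcellulose to female cynomolgus monkeys (4–8 years, n = 3). Forearm-vein heparin plasma taken at 1, 3 and 6 h, deproteinized with 5% acetonitrile/0.05% TFA, compound measured by reverse-phase HPLC with UV detection at 320 nm.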

In data set [3] the test system is Cynomolgus monkey. Description: (§2) Tested for oral absorption in Cynomolgus Monkey at the dose of 10 mg/kg, activity expressed as area under curve (AUC). The class given is ADME, organism-based, Macaca fascicularis. Also on record: dose 10 mg/kg, route oral. The note with it: in vivo. Put shortly: as §1
Data set [4] can be described thus: Tested for oral absorption in Cynomolgus Monkey at the dose of 10 mg/kg, activity expressed as Tmax (time required for Cmax). The note with it: in vivo. Type of data set: ADME, organism-based, Macaca fascicularis. More on the design: dose 10 mg/kg, route oral. The procedure, abridged:
as §1

A short description of data set [5]: as §2. The class given is ADME, organism-based, Macaca fascicularis. Also on record: dose 10 mg/kg, route oral. The note with it: in vivo. The procedure, abridged: as §1
Data set [6] is described as follows: Tested for plasma LH concentration in Castarted male Cynomolgus monkeys for oral administration at the dose of 30 mg/kg after 24 h. The class given is functional, Cercopithecidae. The procedure, abridged:
(§3)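 Castrated (more than 6 months) male cynomolgus monkeys aged 4–9 years, chair-restrained, dosed orally at 30 mg/kg (3 mL/kg, n = 3) as suspension in 0.5% methylcellulose/1.2% citric acid; vehicle controls n = 3. Plasma LH from femoral-vein samples through 48 h, assayed by bioassay with mouse testicular cells; mean ± SEM and % of pretreatment.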

Data set [7] in a line: Tested for plasma LH concentration in Castarted male Cynomolgus monkeys for oral administration at the dose of 30 mg/kg after 4 h. The class given is functional, Cercopithecidae. The procedure, abridged: as §3
Data set [8] is described as follows: Tested for plasma LH concentration in Castarted male Cynomolgus monkeys for oral administration at the dose of 10 mg/kg after 8 h. The class given is functional, Cercopithecidae. Put shortly:
(§4)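 Male cynomolgus monkeys (4–9 years), castrated more than 6 months earlier and chair-restrained, given 10 mg/kg orally (3 mL/kg, n = 3) in 0.5% methylcellulose with 1.2% citric acid; vehicle group n = 3. Femoral-vein heparin plasma taken at 0–48 h; LH measured by mouse testicular cell bioassay. Mean ± SEM, also as % of 0 h value.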

A short description of data set [9]: Tested for plasma LH concentration in Castarted male Cynomolgus monkeys for oral administration at the dose of 10 mg/kg after 48 h. Type of data set: functional, Cercopithecidae. Put shortly:
as §4

The nature of data set [10]: Tested for plasma LH concentration in Castarted male Cynomolgus monkeys for oral administration at the dose of 30 mg/kg after 48 h. The class given is functional, Cercopithecidae. The procedure, abridged: as §3
The nature of data set [11]: Tested for plasma LH concentration in Castarted male Cynomolgus monkeys for oral administration at the dose of 30 mg/kg after 0 h. Type of data set: functional, Cercopithecidae. Put shortly: as §3
Data set [12] is described as follows: Tested for plasma LH concentration in Castarted male Cynomolgus monkeys for oral administration at the dose of 30 mg/kg after 8 h. The class given is functional, Cercopithecidae. The procedure, abridged: as §3
Data set [13] can be described thus: Tested for plasma LH concentration in Castarted male Cynomolgus monkeys for oral administration at the dose of 10 mg/kg after 24 h. Type of data set: functional, Cercopithecidae. Put shortly:
as §4

A short description of data set [14]: Tested for plasma LH concentration in Castarted male Cynomolgus monkeys for oral administration at the dose of 30 mg/kg after 2 h. Type of data set: functional, Cercopithecidae. The procedure, abridged:
as §3

A short description of data set [15]: Tested for plasma LH concentration in Castarted male Cynomolgus monkeys for oral administration at the dose of 10 mg/kg after 4 h. Type of data set: functional, Cercopithecidae. Put shortly:
as §4

A short description of data set [16]: Tested for plasma LH concentration in Castarted male Cynomolgus monkeys for oral administration at the dose of 10 mg/kg after 2 h. The class given is functional, Cercopithecidae. Put shortly: as §4
Data set [17] in a line: Tested for plasma LH concentration in Castarted male Cynomolgus monkeys for oral administration at the dose of 10 mg/kg after 0 h. The class given is functional, Cercopithecidae. Put shortly:
as §4

This note sets out measurements from ChEMBL document CHEMBL1145009 (J Med Chem, 2003).

In general, IC50 refers to the concentration needed to halve the response being measured. As usually defined, the Cmax is the peak of the concentration-time curve. For orientation: AUC means the area under the concentration-time curve, a measure of exposure. The term Tmax denotes the time from dosing to the highest level.

In the case of `COc1ccc(-c2sc3c(c2CN(C)Cc2ccccc2)c(=O)n(-c2cccc(OC)c2)c(=O)n3Cc2c(F)cccc2F)cc1`, in data set [1], the IC50 was 20 nM.

The compound `CC(C)NC(=O)Nc1ccc(-c2sc3c(c2CN(C)Cc2ccccc2)c(=O)n(-c2ccccc2)c(=O)n3Cc2c(F)cccc2F)cc1` had an IC50 in [1] of 0.2 nM.

Compound `COc1ccc(-c2sc3c(c2CN(C)Cc2ccccc2)c(=O)n(-c2ccccc2)c(=O)n3Cc2c(F)cccc2F)cc1` came in with an IC50 in data set [1] of 50 nM.

The compound `COc1cccc(-n2c(=O)c3c(CN(C)Cc4ccccc4)c(-c4ccc(NC(=O)C(C)C)cc4)sc3n(Cc3c(F)cccc3F)c2=O)c1` gave an IC50 in data set [1] of 0.3 nM.

As for `CCONC(=O)Nc1ccc(-c2sc3c(c2CN(C)Cc2ccccc2)c(=O)n(-c2ccccc2)c(=O)n3Cc2c(F)cccc2F)cc1`, the IC50 in data set [1] came out at 0.2 nM.

With `CN(Cc1ccccc1)Cc1c(-c2ccc(NC(=O)c3ccccc3)cc2)sc2c1c(=O)n(-c1ccccc1)c(=O)n2Cc1c(F)cccc1F`, the IC50 in [1] was 1 nM.

Consider `CCC(=O)N(C)c1ccc(-c2sc3c(c2CN(C)Cc2ccccc2)c(=O)n(-c2cccc(OC)c2)c(=O)n3Cc2c(F)cccc2F)cc1`, for which the IC50 in data set [1] is 20 nM.

As for `COc1ccc(-c2sc3c(c2CN(C)Cc2ccccc2)c(=O)n(-c2ccccc2OC)c(=O)n3Cc2c(F)cccc2F)cc1`, the half-maximal inhibitory concentration (IC50) in data set [1] worked out at 200 nM.

`CC(C)ONC(=O)Nc1ccc(-c2sc3c(c2CN(C)Cc2ccccc2)c(=O)n(-c2ccccc2)c(=O)n3Cc2c(F)cccc2F)cc1` returned an IC50 in data set [1] of 0.6 nM.

The compound `COc1ccc(-c2sc3c(c2CN(C)Cc2ccccc2)c(=O)n(Cc2ccccc2)c(=O)n3Cc2c(F)cccc2F)cc1` came in with an IC50 in data set [1] of 400 nM.

Turning to `COc1ccc(-c2sc3c(c2CN(C)Cc2ccccc2)c(=O)n(-c2ccc(Cl)cc2)c(=O)n3Cc2c(F)cccc2F)cc1`, the IC50 in data set [1] was 200 nM.

Take `COc1ccc(-c2sc3c(c2CN(C)Cc2ccccc2)c(=O)n(-c2ccc(OC)cc2)c(=O)n3Cc2c(F)cccc2F)cc1`: the IC50 in data set [1] was determined as 30 nM.

`COc1ccc(-c2sc3c(c2CN(C)Cc2ccccc2)c(=O)n(C2CCCCC2)c(=O)n3Cc2c(F)cccc2F)cc1`: in data set [1], the IC50 worked out at 700 nM.

`CCC(=O)Nc1ccc(-c2sc3c(c2CN(C)Cc2ccccc2)c(=O)n(-c2ccccc2)c(=O)n3Cc2c(F)cccc2F)cc1`: the peak level in data set [2] (Cmax) was 630 nM. In data set [3], this compound gave an AUC of 2.5 µM·h. Moreover, in data set [4], the Tmax was 3 h.

The compound `CNC(=O)Nc1ccc(-c2sc3c(c2CN(C)Cc2ccccc2)c(=O)n(-c2ccccc2)c(=O)n3Cc2c(F)cccc2F)cc1` displayed an IC50 in data set [1] of 0.1 nM.

Take `COc1ccc(-c2sc3c(c2CN(C)Cc2ccccc2)c(=O)n(-c2cccc(Cl)c2)c(=O)n3Cc2c(F)cccc2F)cc1`: the IC50 in data set [1] is 200 nM.

Regarding `COc1ccc(-c2sc3c(c2CN(C)Cc2ccccc2)c(=O)n(CC(C)C)c(=O)n3Cc2c(F)cccc2F)cc1`, the 50% inhibitory concentration (IC50) in data set [1] came out at 400 nM.

In data set [1], `COc1cccc(-n2c(=O)c3c(CN(C)Cc4ccccc4)c(-c4ccc([N+](=O)[O-])cc4)sc3n(Cc3c(F)cccc3F)c2=O)c1` registered an IC50 of 20 nM.

The compound `CCNC(=O)Nc1ccc(-c2sc3c(c2CN(C)Cc2ccccc2)c(=O)n(-c2ccccc2)c(=O)n3Cc2c(F)cccc2F)cc1` returned a Cmax in data set [2] of 63 nM. The compound further yielded an AUC in [5] of 0.27 µM·h. In [4], the Tmax was found to be 3 h.

Turning to `CC(C)C(=O)Nc1ccc(-c2sc3c(c2CN(C)Cc2ccccc2)c(=O)n(-c2ccccc2)c(=O)n3Cc2c(F)cccc2F)cc1`, the IC50 in data set [1] came to 0.4 nM.

As for `COc1ccc(-c2sc3c(c2CN(C)Cc2ccccc2)c(=O)n(-c2ccccc2Cl)c(=O)n3Cc2c(F)cccc2F)cc1`, in data set [1], the IC50 stood at 80 nM.

The compound `CCC(=O)Nc1ccc(-c2sc3c(c2CN(C)Cc2ccccc2)c(=O)n(-c2cccc(OC)c2)c(=O)n3Cc2c(F)cccc2F)cc1` came in with an IC50 in data set [1] of 0.2 nM.

In turn, `CN(Cc1ccccc1)Cc1c(-c2ccc(NC(=O)NO)cc2)sc2c1c(=O)n(-c1ccccc1)c(=O)n2Cc1c(F)cccc1F` returned an IC50 in data set [1] of 0.4 nM.

In [1], `COc1cccc(-n2c(=O)c3c(CN(C)Cc4ccccc4)c(-c4ccc(N)cc4)sc3n(Cc3c(F)cccc3F)c2=O)c1` showed an IC50 of 1 nM.

In data set [2], `CONC(=O)Nc1ccc(-c2sc3c(c2CN(C)Cc2ccccc2)c(=O)n(-c2ccccc2)c(=O)n3Cc2c(F)cccc2F)cc1` [SUFUGOLIX] registered a Cmax of 210 nM. In addition, the LH concentration in data set [6] turned out to be 0.1 mU ml-1; in [7] it was 0.25 mU ml-1; in data set [8], 0.19 mU ml-1; in [9], 0.76 mU ml-1; in data set [10] it was 0.71 mU ml-1; in [11] it was 0.91 mU ml-1. In addition, the LH concentration in data set [12] is on record as 0.13 mU ml-1; in [13], 0.18 mU ml-1; in [14] it was 0.55 mU ml-1; in data set [15], 0.37 mU ml-1; in data set [16], 0.74 mU ml-1; in [17], 1.01 mU ml-1. Moreover, in [5], the AUC came out at 0.85 µM·h. Further, in data set [4], the Tmax came out at 6 h.
